Calls of active or inactive are those of the source. The rule behind the calls is not given here.
Assays:
CYP1A1 [1] = biological target: T1, CYP1A1 (Homo sapiens, UniProt P35869); test: Agonist activity at AhR in human HepG2 cells assessed as induction of CYP1A1 activity at 80 nM using 7-ethoxyresorufin as substrate after 24 hrs by ethoxyresorufin-O-deethylase assay relative to DMSO; assay type: cell-based; details: probe 7-ethoxyresorufin, read-out: FC
T1 sequence (P35869 whole entry): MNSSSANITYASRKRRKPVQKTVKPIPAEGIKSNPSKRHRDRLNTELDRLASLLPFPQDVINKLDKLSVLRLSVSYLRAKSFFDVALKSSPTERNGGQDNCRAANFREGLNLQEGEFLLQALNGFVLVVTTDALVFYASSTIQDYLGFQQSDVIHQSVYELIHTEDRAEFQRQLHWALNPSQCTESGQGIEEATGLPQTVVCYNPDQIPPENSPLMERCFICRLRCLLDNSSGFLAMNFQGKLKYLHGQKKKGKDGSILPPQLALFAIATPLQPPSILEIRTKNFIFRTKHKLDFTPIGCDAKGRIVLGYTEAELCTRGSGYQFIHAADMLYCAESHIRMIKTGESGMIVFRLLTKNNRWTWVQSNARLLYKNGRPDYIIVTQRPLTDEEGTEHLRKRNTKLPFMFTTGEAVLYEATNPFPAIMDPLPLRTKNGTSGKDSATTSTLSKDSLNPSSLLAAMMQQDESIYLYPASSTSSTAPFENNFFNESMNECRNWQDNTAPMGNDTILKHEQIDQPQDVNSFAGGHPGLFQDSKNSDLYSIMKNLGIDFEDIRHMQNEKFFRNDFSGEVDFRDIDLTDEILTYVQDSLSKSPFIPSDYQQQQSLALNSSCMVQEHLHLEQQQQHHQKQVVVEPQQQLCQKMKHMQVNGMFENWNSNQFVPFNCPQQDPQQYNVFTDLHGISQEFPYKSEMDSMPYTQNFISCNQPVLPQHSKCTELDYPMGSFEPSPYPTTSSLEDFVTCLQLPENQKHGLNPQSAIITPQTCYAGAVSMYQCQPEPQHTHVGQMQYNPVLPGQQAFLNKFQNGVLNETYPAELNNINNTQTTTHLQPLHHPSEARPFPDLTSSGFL
Summary of the method: (§1)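 EROD read-out of CYP1A1 activity in HepG cells treated for 24 h with compound or vehicle (DMSO) at 0.13 nM, 3.2 nM and 80 nM. Activity is reported as fold induction over the DMSO-treated cells.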

CYP1A1 [2] = biological target: T1, CYP1A1; test: Agonist activity at AhR in human HepG2 cells assessed as induction of CYP1A1 activity at 0.13 nM using 7-ethoxyresorufin as substrate after 24 hrs by ethoxyresorufin-O-deethylase assay relative to DMSO; assay type: cell-based; details: probe 7-ethoxyresorufin, read-out: FC; summary of the method: as §1
CYP1A1 [3] = biological target: T1, CYP1A1; test: Agonist activity at AhR in human HepG2 cells assessed as induction of CYP1A1 activity at 3.2 nM using 7-ethoxyresorufin as substrate after 24 hrs by ethoxyresorufin-O-deethylase assay relative to DMSO; assay type: cell-based; details: probe 7-ethoxyresorufin, read-out: FC; summary of the method: as §1
[4] = biological target: T2, Aryl hydrocarbon receptor (Homo sapiens, UniProt P35869); test: Agonist activity at AhR in human HepG2 cells assessed as increase in CYP1A1 protein expression at 300 nM after 24 hrs by Western blot analysis; assay type: cell-based; details: hepg2, 24 h, 0.3 µM
T2 sequence (P35869 whole entry): T1 sequence (P35869 whole entry)
Summary of the method: (§2)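 HepG2 cells were exposed to a dose series for 24 h. CYP1A1 protein levels were then assessed by Western blotting.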

[5] = biological target: T2, Aryl hydrocarbon receptor; test: Agonist activity at AhR in human HepG2 cells assessed as induction of CYP1A1 expression after 24 hrs by ethoxyresorufin-O-deethylase assay; assay type: cell-based; details: for Activity: human, hepg2, 24 h
Summary of the method: (§3)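 Full dose-response in the EROD assay. HepG2 cells were treated for 24 h across a concentration series, with FICZ as the reference agonist. CYP1A1 induction was read out and EC50 values were derived from the curves.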

[6] = biological target: T2, Aryl hydrocarbon receptor; test: Agonist activity at AhR in human HepG2 cells assessed as increase in CYP1A1 protein expression after 24 hrs by Western blot analysis; assay type: cell-based; details: hepg2, 24 h; summary of the method: as §2
[7] = biological target: T2, Aryl hydrocarbon receptor; test: Agonist activity at AhR in human HepG2 cells assessed as induction of CYP1A1 expression at <30 pM after 24 hrs by ethoxyresorufin-O-deethylase assay; assay type: cell-based; details: hepg2, 24 h; summary of the method: as §3
HepG2 = test: Effect on AhR mRNA expression in human HepG2 cells assessed as 100 nM after 6 hrs by q-RT-PCR analysis; assay type: functional, cell-based
Summary of the method: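 HepG2 cells were treated at 100 nM for 6 h. AhR and CYP1A1 mRNA levels were then quantified by qRT-PCR, normalized to GAPDH.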

[8] = biological target: T2, Aryl hydrocarbon receptor; test: Potency index, ratio of FICZ EC50 to test compound EC50 for agonist activity at AhR in human HepG2 cells assessed as increase in CYP1A1 expression after 24 hrs by ethoxyresorufin-O-deethylase assay; assay type: cell-based; details: hepg2, 24 h
[9] = biological target: T2, Aryl hydrocarbon receptor; test: Agonist activity at AhR in human HepG2 cells assessed as increase in CYP1A1 protein expression at 3 to 10 nM after 24 hrs by Western blot analysis; assay type: cell-based; details: hepg2, 24 h; summary of the method: as §2
CYP1A1 [10] = biological target: T1, CYP1A1; test: Agonist activity at AhR in human HepG2 cells assessed as induction of CYP1A1 activity at 3.2 nM using 7-ethoxyresorufin as substrate after 24 hrs by ethoxyresorufin-O-deethylase assay relative to 3-phenylbenzo[f]chromen-1-one; assay type: cell-based; details: probe 7-ethoxyresorufin, read-out: FC
CYP1A1 [11] = biological target: T1, CYP1A1; test: Agonist activity at AhR in human HepG2 cells assessed as induction of CYP1A1 activity at 0.13 nM using 7-ethoxyresorufin as substrate after 24 hrs by ethoxyresorufin-O-deethylase assay relative to 3-phenylbenzo[f]chromen-1-one; assay type: cell-based; details: probe 7-ethoxyresorufin, read-out: FC

| fold induction at 24 h, 0.08 µM (CYP1A1 [1]) | fold induction at 24 h, 0.00013 µM (CYP1A1 [2]) | fold induction at 24 h, 0.0032 µM (CYP1A1 [3]) | SMILES | other results |
| --- | --- | --- | --- | --- |
| 25.1 | 1.4 | 4.5 | CCn1c2ccccc2c2c(C=O)c3c(cc21)c1ccccc1n3C | – |
| 8.9 | 1.3 | 1.9 | CCCn1c2ccccc2c2c(C=O)c3c(cc21)c1ccccc1n3C | – |
| – | – | – | O=Cc1c2[nH]c3ccccc3c2cc2[nH]c3ccccc3c12 | Activity [5]: Dose-dependent effect |
| 2.6 | 0.3 | 0.5 | OCc1c2c(cc3c4ccccc4n(CC4CC4)c13)[nH]c1ccccc12 | – |
| 3.4 | 0.4 | 0.5 | CCCn1c2ccccc2c2cc3[nH]c4ccccc4c3c(CO)c21 | – |
| 31.8 | 1.4 | 3.5 | CCn1c2ccccc2c2cc3[nH]c4ccccc4c3c(CO)c21 | – |
| 62.6 | 5.3 | 26.7 | Cn1c2ccccc2c2cc3[nH]c4ccccc4c3c(CO)c21 | – |
| 39.4 | 1.6 | 3.4 | Cn1c2ccccc2c2c(C=O)c3c(cc21)c1ccccc1n3C | – |
| 27.5 | 1 | 4.2 | Cn1c2ccccc2c2cc3c(c(C=O)c21)c1ccccc1n3Cc1ccccc1 | – |
| 3.6 | 0.4 | 0.7 | OCc1c2c(cc3c4ccccc4n(Cc4ccccc4)c13)[nH]c1ccccc12 | – |
| 82.4 | 27.3 | 88.9 | Cn1c2ccccc2c2cc3[nH]c4ccccc4c3c(C=O)c21 | Activity [6]: Dose-dependent effect; Activity [7]: Active; Activity (HepG2): inactive; Ratio EC50 [8]: 8; EC50 [5]: 0.26 nM; Activity [5]: Dose-dependent effect; Activity [9]: Active |
| 59.2 | 3.8 | 13.4 | OCc1c2[nH]c3ccccc3c2cc2[nH]c3ccccc3c12 | fold induction at 24 h, 0.0032 µM (CYP1A1 [10]): 12; fold induction at 24 h, 0.00013 µM (CYP1A1 [11]): 5 |

| SMILES | fold induction at 24 h, 0.08 µM (CYP1A1 [1]) | fold induction at 24 h, 0.00013 µM (CYP1A1 [2]) | fold induction at 24 h, 0.0032 µM (CYP1A1 [3]) | other results |
| --- | --- | --- | --- | --- |
| O=c1cc(-c2ccccc2)oc2ccc3ccccc3c12 [BETA-NAPHTHOFLAVONE] | 11.2 | 0.8 | 1.1 | Activity [4]: Active |

— ChEMBL document CHEMBL4616611, “Synthesis and biological evaluation of FICZ analogues as agonists of aryl hydrocarbon receptor” (Bioorg Med Chem Lett, 2020)
